Measured values reported in paper PMC7442688 (Nature chemical biology, 2020).

Biological target: T1, purified mLYPLAL1 (Mus musculus, UniProt Q3UFF7)
T1 sequence (Q3UFF7 1-239): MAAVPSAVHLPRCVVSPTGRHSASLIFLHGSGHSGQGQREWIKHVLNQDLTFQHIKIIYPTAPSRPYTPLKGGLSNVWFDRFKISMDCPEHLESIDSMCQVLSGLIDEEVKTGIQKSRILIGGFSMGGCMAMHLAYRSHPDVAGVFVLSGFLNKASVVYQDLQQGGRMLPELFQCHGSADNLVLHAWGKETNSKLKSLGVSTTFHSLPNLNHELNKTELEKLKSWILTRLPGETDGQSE
Assay: NanoDSF thermal stability assay
Assay type: binding
Conditions: recombinant mLYPLAL1
Outline: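 Purified mouse LYPLAL1 (2.3 μM final) in PBS pH 7.4 with varying test compound concentrations (2% DMSO final) in capillaries. Intrinsic-fluorescence nanoDSF over a 20–95°C ramp at 1°C/min. Kd estimated by isothermal analysis of the unfolding data.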

- effect on thermal stability of mLYPLAL1: not seen
Compound: COc1ccc(S(=O)(=O)n2nc(NCc3ccc(Cl)cc3)nc2N)cc1 [Compound 80, 3-(4-chlorobenzyl)amino-1-((4-methoxyphenyl)sulfonyl)-5-amino-1H-1,2,4-triazole]
